Measured values from ChEMBL document CHEMBL4190408 (J Med Chem, 2018).
≈ marks a conversion by molar mass, not a printed value. Each block holds one compound with its values, some of them ahead of it. Calls of active or inactive are those of the source. No cut-off for these calls is given here.

What was measured:
[1] = Thermodynamic solubility of the compound in pH 7.4 solution after 90 mins by UVLC-MS analysis; assay type: physicochemical; conditions: for Therm_solubility: buffer, pH 7.4, 1.5 h; for solubility thermodynamic at 1.5 h: pH 7.4 solution, pH 7.4, read-out: Therm_solubility
[2] = biological target: T1, Voltage-gated inwardly rectifying potassium channel KCNH2 (Homo sapiens, UniProt Q12809)
T1 sequence (Q12809 whole entry): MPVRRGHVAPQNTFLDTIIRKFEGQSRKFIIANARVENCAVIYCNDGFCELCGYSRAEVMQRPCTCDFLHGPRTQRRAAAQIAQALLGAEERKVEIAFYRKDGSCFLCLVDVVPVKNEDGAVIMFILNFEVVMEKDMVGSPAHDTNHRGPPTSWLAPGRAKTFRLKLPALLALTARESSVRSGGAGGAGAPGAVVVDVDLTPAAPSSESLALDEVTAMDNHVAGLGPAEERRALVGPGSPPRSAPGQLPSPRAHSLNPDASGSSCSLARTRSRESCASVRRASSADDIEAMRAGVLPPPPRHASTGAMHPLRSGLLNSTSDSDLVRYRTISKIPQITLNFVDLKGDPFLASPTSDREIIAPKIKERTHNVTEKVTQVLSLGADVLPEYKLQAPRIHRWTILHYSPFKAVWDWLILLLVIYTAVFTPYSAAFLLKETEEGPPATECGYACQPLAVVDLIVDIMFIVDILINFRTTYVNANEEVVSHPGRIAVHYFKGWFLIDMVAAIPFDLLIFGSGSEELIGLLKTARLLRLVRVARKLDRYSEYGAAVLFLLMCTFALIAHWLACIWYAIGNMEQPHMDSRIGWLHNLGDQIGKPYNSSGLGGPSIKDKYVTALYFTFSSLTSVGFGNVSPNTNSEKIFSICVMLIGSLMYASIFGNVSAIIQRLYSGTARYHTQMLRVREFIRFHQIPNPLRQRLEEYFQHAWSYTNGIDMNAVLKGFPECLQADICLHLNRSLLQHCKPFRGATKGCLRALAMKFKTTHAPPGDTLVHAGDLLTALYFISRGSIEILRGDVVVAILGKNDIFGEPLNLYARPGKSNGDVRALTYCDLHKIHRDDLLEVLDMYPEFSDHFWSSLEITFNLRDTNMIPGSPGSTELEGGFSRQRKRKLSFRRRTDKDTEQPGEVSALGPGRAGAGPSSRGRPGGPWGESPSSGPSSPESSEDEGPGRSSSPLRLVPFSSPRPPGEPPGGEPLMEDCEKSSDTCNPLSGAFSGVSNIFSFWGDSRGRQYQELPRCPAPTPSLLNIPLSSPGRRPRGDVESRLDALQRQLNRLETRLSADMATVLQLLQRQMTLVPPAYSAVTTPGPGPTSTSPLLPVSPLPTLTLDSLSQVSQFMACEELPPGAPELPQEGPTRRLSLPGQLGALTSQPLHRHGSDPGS

[3] = biological target: T2, Cytochrome P450 3A4 (Homo sapiens, UniProt P08684); conditions: liver microsomes
T2 sequence (P08684 whole entry): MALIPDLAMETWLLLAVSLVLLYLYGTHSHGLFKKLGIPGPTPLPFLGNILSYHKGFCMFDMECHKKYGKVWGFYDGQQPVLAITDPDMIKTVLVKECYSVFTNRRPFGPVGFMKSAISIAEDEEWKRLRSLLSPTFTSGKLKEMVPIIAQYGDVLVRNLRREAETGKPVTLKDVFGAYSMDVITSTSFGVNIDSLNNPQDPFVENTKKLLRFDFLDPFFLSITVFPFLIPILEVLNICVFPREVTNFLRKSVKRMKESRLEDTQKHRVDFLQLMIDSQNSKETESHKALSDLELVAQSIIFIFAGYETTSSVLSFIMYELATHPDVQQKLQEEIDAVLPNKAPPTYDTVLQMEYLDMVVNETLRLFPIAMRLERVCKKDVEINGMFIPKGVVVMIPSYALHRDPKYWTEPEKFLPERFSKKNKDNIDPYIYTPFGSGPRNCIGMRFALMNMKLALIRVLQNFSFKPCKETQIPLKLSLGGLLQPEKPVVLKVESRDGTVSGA

[4] = physchem
[5] = physchem; conditions: phosphate buffer, pH 7.4
[6] = Fraction unbound in mouse blood; assay type: ADME, tissue-based
[7] = Apparent clearance in Balb/c mouse at 10 mg/kg, po after 1 hr; assay type: ADME, organism-based; conditions: in vivo
[8] = test system: Mus musculus; assay: Unbound AUC (infinity) in Balb/c mouse at 10 mg/kg, po after 1 hr; assay type: ADME, organism-based; conditions: in vivo
[9] = test system: Mus musculus; assay: Unbound Cmax in Balb/c mouse at 10 mg/kg, po after 1 hr; assay type: ADME, organism-based; conditions: in vivo
[10] = Clearance in Balb/c mouse at 1 mg/kg, iv; assay type: ADME, organism-based; conditions: Balb/c, in vivo
How it was run: (§1)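 Intravenous PK in male Balb/C mice, n=3, at 1 mpk. Vehicle was 30% DMA or 15% NMP, depending on the compound.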

[11] = test system: Mus musculus; assay: Unbound AUC in Balb/c mouse at 1 mg/kg, iv; assay type: ADME, organism-based; conditions: in vivo; how it was run: as §1
[12] = Half life in Balb/c mouse at 1 mg/kg, iv; assay type: ADME, organism-based; conditions: Balb/c, in vivo; how it was run: as §1
[13] = Volume of distribution at steady state in Balb/c mouse at 1 mg/kg, iv; assay type: ADME, organism-based; conditions: Balb/c, in vivo, read-out: Vdss; how it was run: as §1
[14] = Oral bioavailability in Balb/c mouse at 10 mg/kg after 1 hr; assay type: ADME, organism-based; conditions: Balb/c, in vivo
How it was run: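 Male Balb/C mice, n=3. Oral dose of 10 mpk as a homogeneous suspension of crystalline solid in 0.1% Tween 80, 0.1% silicone antifoam, 1% methylcellulose (400 cps) in water. I.v. dose of 1 mpk in 30% DMA or 15% NMP, depending on the compound. Bioavailability was extrapolated from the i.v./p.o. experiments.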

[15] = biological target: T1, Voltage-gated inwardly rectifying potassium channel KCNH2; remark: listed apart in the source
[16] = biological target: T2, Cytochrome P450 3A4
[17] = in vitro; conditions: human
[18] = in vitro; conditions: mouse
[19] = biological target: Phosphatidylinositol 4-kinase type 2-alpha (Homo sapiens) (UniProt Q9BTU6); assay: Inhibition of recombinant human full length GST-tagged PI4K2alpha expressed in insect cells at 10 uM
Sequence of Phosphatidylinositol 4-kinase type 2-alpha (Homo sapiens) (Q9BTU6 whole entry): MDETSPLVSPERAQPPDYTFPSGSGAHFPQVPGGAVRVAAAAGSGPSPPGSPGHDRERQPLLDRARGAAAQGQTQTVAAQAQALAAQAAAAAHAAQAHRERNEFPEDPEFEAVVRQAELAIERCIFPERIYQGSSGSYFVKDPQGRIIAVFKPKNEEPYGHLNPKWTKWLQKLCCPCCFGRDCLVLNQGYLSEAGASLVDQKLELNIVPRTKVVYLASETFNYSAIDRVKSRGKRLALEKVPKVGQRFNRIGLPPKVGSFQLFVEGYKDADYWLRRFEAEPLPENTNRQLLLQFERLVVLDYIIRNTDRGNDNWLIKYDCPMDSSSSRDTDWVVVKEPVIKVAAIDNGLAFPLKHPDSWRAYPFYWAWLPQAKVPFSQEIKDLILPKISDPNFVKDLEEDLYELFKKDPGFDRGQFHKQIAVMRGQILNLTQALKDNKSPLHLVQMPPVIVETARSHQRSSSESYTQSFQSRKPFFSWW

[20] = biological target: Phosphatidylinositol 4-kinase type 2-beta (Homo sapiens) (UniProt Q8TCG2); assay: Inhibition of recombinant human full length GST-tagged PI4K2beta expressed in insect cells at 10 uM
Sequence of Phosphatidylinositol 4-kinase type 2-beta (Homo sapiens) (Q8TCG2 whole entry): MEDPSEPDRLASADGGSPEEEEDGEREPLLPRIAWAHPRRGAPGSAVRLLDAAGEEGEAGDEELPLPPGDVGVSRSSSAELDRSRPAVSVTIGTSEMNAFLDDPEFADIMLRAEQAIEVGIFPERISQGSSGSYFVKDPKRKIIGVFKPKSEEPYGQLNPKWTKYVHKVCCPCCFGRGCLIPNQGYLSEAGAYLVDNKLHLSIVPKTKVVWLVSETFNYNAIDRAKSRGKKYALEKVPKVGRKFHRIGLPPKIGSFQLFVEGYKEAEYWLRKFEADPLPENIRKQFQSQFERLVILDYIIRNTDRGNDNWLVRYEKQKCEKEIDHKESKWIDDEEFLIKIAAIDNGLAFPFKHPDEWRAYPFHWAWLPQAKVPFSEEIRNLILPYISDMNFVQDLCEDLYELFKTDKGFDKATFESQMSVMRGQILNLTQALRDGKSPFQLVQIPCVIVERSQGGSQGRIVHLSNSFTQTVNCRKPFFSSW

[21] = biological target: Phosphatidylinositol 4-kinase alpha (Homo sapiens) (UniProt P42356); assay: Inhibition of PI4K3alpha (unknown origin) at 10 uM
Sequence of Phosphatidylinositol 4-kinase alpha (Homo sapiens) (P42356 whole entry, looked up): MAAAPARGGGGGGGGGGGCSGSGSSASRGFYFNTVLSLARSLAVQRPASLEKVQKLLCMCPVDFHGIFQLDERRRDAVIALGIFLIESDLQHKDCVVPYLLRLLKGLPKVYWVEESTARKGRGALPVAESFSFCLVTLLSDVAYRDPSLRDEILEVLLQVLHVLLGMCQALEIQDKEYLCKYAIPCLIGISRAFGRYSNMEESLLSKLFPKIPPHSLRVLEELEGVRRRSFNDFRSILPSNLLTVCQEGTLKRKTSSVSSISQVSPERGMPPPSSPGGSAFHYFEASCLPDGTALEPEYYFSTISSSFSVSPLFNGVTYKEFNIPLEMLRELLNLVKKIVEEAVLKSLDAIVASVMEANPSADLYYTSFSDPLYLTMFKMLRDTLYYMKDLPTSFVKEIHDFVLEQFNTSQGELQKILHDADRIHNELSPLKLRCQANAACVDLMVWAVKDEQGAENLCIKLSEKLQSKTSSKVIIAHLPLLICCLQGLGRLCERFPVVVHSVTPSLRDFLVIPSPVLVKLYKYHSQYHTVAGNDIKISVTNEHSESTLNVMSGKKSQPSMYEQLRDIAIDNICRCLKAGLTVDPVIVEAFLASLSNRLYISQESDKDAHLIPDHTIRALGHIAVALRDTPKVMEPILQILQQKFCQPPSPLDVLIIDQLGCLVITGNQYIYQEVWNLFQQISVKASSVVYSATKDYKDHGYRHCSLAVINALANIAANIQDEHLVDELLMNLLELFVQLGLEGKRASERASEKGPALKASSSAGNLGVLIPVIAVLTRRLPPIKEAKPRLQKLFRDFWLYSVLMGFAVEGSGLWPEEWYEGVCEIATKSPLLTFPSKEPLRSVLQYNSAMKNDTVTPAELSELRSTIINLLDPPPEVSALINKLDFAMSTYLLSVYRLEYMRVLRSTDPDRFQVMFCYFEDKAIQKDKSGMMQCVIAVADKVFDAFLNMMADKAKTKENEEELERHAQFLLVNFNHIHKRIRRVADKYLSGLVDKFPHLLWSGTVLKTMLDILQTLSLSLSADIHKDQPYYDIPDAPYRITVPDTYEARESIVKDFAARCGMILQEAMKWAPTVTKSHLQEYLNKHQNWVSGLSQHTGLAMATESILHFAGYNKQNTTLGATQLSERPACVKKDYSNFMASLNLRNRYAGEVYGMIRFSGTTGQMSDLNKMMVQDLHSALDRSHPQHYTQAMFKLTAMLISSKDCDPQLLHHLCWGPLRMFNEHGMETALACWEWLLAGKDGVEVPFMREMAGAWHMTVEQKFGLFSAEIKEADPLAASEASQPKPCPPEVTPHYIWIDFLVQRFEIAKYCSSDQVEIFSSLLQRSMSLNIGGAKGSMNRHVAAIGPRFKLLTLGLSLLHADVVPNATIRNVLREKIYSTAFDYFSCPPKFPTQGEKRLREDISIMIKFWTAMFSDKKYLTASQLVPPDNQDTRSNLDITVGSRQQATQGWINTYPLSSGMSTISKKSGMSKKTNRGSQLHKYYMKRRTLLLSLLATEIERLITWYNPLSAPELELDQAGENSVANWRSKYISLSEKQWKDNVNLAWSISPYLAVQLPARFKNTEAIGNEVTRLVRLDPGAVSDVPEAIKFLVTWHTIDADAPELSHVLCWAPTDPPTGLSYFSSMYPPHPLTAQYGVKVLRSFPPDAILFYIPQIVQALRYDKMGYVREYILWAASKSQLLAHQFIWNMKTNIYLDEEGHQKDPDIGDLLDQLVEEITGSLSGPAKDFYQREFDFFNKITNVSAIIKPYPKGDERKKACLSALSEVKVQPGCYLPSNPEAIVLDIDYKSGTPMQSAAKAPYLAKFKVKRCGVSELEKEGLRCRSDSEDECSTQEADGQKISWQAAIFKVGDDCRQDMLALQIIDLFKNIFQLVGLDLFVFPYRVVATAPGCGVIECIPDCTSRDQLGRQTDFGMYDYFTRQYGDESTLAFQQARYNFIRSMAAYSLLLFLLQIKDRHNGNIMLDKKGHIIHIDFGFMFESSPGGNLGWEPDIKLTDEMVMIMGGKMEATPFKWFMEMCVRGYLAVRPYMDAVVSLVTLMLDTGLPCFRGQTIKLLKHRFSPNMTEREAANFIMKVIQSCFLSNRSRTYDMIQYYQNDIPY

Therm_solubility [1]: Nd(Insoluble)
IC50 [3]: Nd(Insoluble)
solubility kinetic at 1.5 h ([4]; buffer, pH 7.4): > 350 µM
Structure (SMILES): COc1ccc(NC(=O)N2C3CCC2CN(c2nc(N)nc4scnc24)C3)cc1
IC50 [2]: Nd(Insoluble)

logD at 1.5 h [5]: 1.5
solubility kinetic at 1.5 h ([4]; buffer, pH 7.4): > 350 µM
Structure (SMILES): COc1ccc(CC(=O)N2CCN(c3nc(N)nc4scnc34)CC2)cc1OC

logD at 1.5 h [5]: 2.22
solubility kinetic at 1.5 h ([4]; buffer, pH 7.4): 33 µM (≈ 13.2 µg/mL)
Structure (SMILES): COc1ccc(CNC(=O)N2CCN(c3nc(N)nc4scnc34)CC2)cc1

logD at 1.5 h [5]: 3.39
solubility kinetic at 1.5 h ([4]; buffer, pH 7.4): 12 µM (≈ 5.27 µg/mL)
Structure (SMILES): Nc1nc(N2CCN(C(=O)Nc3ccc(OC(F)(F)F)cc3)CC2)c2ncsc2n1

logD at 1.5 h [5]: 2.84
solubility kinetic at 1.5 h ([4]; buffer, pH 7.4): 14 µM (≈ 5.31 µg/mL)
Structure (SMILES): Nc1nc(N2CCN(C(=O)c3cc4ccccc4[nH]3)CC2)c2ncsc2n1

logD at 1.5 h [5]: 2.68
solubility kinetic at 1.5 h ([4]; buffer, pH 7.4): 13 µM (≈ 5.26 µg/mL)
Structure (SMILES): Nc1nc(N2CCN(C(=O)COc3ccc(Cl)cc3)CC2)c2ncsc2n1

solubility thermodynamic at 1.5 h [1]: 30 µM (≈ 12 µg/mL)
fraction unbound [6]: 0.02
CL/F [7]: 42 mL/min/kg
fAUC [8]: 0.205 µM·h
fCmax [9]: 194 nM
clearance [10]: 29 mL/min/kg
fAUC [11]: 0.03 µM·h
half-life [12]: 54 min
Vd [13]: 1 L/kg
bioavailability [14]: 68%
IC50 [16]: > 20 µM
microsomal CLint at 0.75 h, 3 µM ([17]; liver microsomes): 14 µL/min/mg
microsomal CLint at 0.75 h, 3 µM ([18]; liver microsomes): 35 µL/min/mg
logD at 1.5 h [5]: 2.32
solubility kinetic at 1.5 h ([4]; buffer, pH 7.4): > 350 µM
Structure (SMILES): COc1ccc(NC(=O)N2CCN(c3nc(N)nc4scnc34)[C@@H](C)C2)cc1
IC50 [15]: 17 µM

logD at 1.5 h [5]: 2.03
solubility kinetic at 1.5 h ([4]; buffer, pH 7.4): 33 µM (≈ 13.2 µg/mL)
Structure (SMILES): COc1ccc(NC(=O)N2CCN(c3nc(N)nc4scnc34)CC2)c(C)c1

logD at 1.5 h [5]: 2.55
solubility kinetic at 1.5 h ([4]; buffer, pH 7.4): 21 µM (≈ 7.76 µg/mL)
Structure (SMILES): Cc1ccc(NC(=O)N2CCN(c3nc(N)nc4scnc34)CC2)cc1

solubility thermodynamic at 1.5 h [1]: 3 µM (≈ 1.24 µg/mL)
solubility kinetic at 1.5 h ([4]; buffer, pH 7.4): 160 µM (≈ 66.2 µg/mL)
Structure (SMILES): COc1ccc(NC(=O)N2CCN(c3nc(N)nc4scnc34)[C@@H](C)C2)c(C)c1

Therm_solubility [1]: Nd(Insoluble)
IC50 [3]: Nd(Insoluble)
solubility kinetic at 1.5 h ([4]; buffer, pH 7.4): 83 µM (≈ 34.3 µg/mL)
Structure (SMILES): COc1ccc(NC(=O)N2C[C@@H](C)N(c3nc(N)nc4scnc34)[C@@H](C)C2)cc1
IC50 [2]: Nd(Insoluble)

microsomal CLint at 0.75 h, 3 µM ([17]; liver microsomes): 35 µL/min/mg
microsomal CLint at 0.75 h, 3 µM ([18]; liver microsomes): 87 µL/min/mg
Structure (SMILES): COc1ccc(NC(=O)N2CCN(c3nc(N)nc4sc(-c5cccnc5)nc34)CC2)cc1

logD at 1.5 h [5]: 1.58
solubility kinetic at 1.5 h ([4]; buffer, pH 7.4): > 350 µM
Structure (SMILES): Nc1nc(N2CCN(C(=O)c3cn4ccccc4n3)CC2)c2ncsc2n1

logD at 1.5 h [5]: 1.46
solubility kinetic at 1.5 h ([4]; buffer, pH 7.4): > 350 µM
Structure (SMILES): Nc1nc(N2CCN(C(=O)Nc3cccnc3)CC2)c2ncsc2n1

inhibition [19]: inactive
inhibition [20]: inactive
inhibition [21]: inactive
microsomal CLint at 0.75 h, 3 µM ([17]; microsomes): 32 µL/min/mg
microsomal CLint at 0.75 h, 3 µM ([18]; microsomes): 72 µL/min/mg
logD at 1.5 h [5]: 3.42
solubility kinetic at 1.5 h ([4]; pH 7.4 solution): 9 µM (≈ 4.02 µg/mL)
Structure (SMILES): Cc1ccc(NC(=O)N2CCN(c3nc(N)nc4sc(-c5cccnc5)nc34)CC2)cc1
IC50 [15]: 2 µM

Therm_solubility [1]: Nd(Insoluble)
IC50 [3]: Nd(Insoluble)
solubility kinetic at 1.5 h ([4]; buffer, pH 7.4): > 350 µM
Structure (SMILES): COc1ccc(NC(=O)N2CCN(c3nc(N)nc4scnc34)CC2C)cc1 (stereo not given)
IC50 [2]: Nd(Insoluble)

solubility thermodynamic at 1.5 h [1]: 52 µM (≈ 21.5 µg/mL)
logD at 1.5 h [5]: 1.96
solubility kinetic at 1.5 h ([4]; buffer, pH 7.4): > 350 µM
Structure (SMILES): COc1ccc(NC(=O)N2CCN(c3nc(N)nc4sncc34)[C@@H](C)C2)c(C)c1

solubility thermodynamic at 1.5 h [1]: 150 µM (≈ 61.6 µg/mL)
fraction unbound [6]: 0.2
CL/F [7]: 46 mL/min/kg
fAUC [8]: 1.746 µM·h
fCmax [9]: 1087 nM
clearance [10]: 19 mL/min/kg
fAUC [11]: 0.447 µM·h
half-life [12]: 48 min
Vd [13]: 0.8 L/kg
bioavailability [14]: 39%
microsomal CLint at 0.75 h, 3 µM ([17]; liver microsomes): 9 µL/min/mg
microsomal CLint at 0.75 h, 3 µM ([18]; liver microsomes): 10 µL/min/mg
logD at 1.5 h [5]: 1.35
solubility kinetic at 1.5 h ([4]; buffer, pH 7.4): > 350 µM
Structure (SMILES): COc1ccc(NC(=O)N2CCN(c3nc(N)nc4c3ncn4C)[C@@H](C)C2)c(C)c1
